Consider six molecules from ChEMBL document CHEMBL5576114, “Inhibition of DXR in the MEP pathway with lipophilic N-alkoxyaryl FR900098 analogs” (RSC Med Chem, 2024).

Values after ≈ are worked out from the molar mass of the structure shown. Active and inactive are the calls of the source. The rule behind the calls is not given here.

Series [1] deals with Plasmodium falciparum. Kind of series: Antiplasmodial activity against Plasmodium falciparum 3D7 assessed as reduction in parasite growth by measuring DNA content after 3 days by PicoGreen staining based FLUOstar omega microplate reader analysis. Type of series: functional, organism-based. The conditions noted are these: 3D7, 72 h. In outline:
(§1)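 Asynchronous cultures in 2% hematocrit, RPMI-1640 complete medium with 0.5% Albumax, under 5% O2/5% CO2/90% N2 at 37 °C. Diluted to 0.5% parasitemia, inhibitors 1.2 nM to 492.4 µM added at start. Growth read after 3 days as DNA content by PicoGreen fluorescence (485/528 nm). IC50 from 4-parameter nonlinear regression; technical duplicate, biological triplicate.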

Series [2] deals with Plasmodium falciparum. As to the kind of experiment: Antiplasmodial activity against Plasmodium falciparum E1-C12 harboring with had1 mutation assessed as reduction in parasite growth by measuring DNA content after 3 days in presence of IPP by PicoGreen staining based FLUOstar omega microplate reader analysis. The series is classed as functional, organism-based. The conditions noted are these: time 3.0 day. Put shortly:
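IPP rescue in had1 E1-C12 parasites: 125 µM IPP was present for the whole assay. Cultures at 2% hematocrit in Albumax-supplemented RPMI, 5% O2/5% CO2, 37 °C, started at 0.5% parasitemia. Inhibitors were dosed at 1.2 nM–492.4 µM, and growth was read after 3 days by PicoGreen fluorescence. 4-parameter fit; duplicate wells, biological triplicates.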

The target of series [3] is T1, 1-deoxy-D-xylulose 5-phosphate reductoisomerase (Mycobacterium tuberculosis) (UniProt P9WNS1).
T1 sequence (whole entry): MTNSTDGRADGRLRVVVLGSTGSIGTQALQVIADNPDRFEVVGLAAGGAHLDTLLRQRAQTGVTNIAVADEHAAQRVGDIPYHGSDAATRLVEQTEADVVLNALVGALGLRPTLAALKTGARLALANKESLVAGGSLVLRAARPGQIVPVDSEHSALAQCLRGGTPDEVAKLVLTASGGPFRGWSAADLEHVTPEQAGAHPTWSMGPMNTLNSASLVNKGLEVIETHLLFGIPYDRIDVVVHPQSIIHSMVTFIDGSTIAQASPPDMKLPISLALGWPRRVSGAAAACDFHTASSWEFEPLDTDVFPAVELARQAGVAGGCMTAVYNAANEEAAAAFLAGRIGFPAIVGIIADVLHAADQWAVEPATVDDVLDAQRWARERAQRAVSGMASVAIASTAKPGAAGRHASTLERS
Kind of series: Inhibition of Mycobacterium tuberculosis DXR expressed in Escherichia coli BL21 CodonPlus (DE3)-RIL cells using DOXP as substrate at 100 uM in presence of NADPH by UV-visible spectrophotometry relative to control. Put shortly: (§2)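 Recombinant MtbDXR (pET101/D-TOPO in E. coli BL21 CodonPlus (DE3)-RIL, IMAC-purified) at 0.89 µM in 100 mM MES pH 6.5, 25 mM MgCl2, 150 µM NADPH, 47 µM DOXP, 37 °C. Inhibitor was tested at a single 100 µM. NADPH oxidation was followed at 340 nm, and percent remaining activity was reported. Technical duplicates.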

Series [4] concerns the target T2, 1-deoxy-D-xylulose 5-phosphate reductoisomerase (Mycobacterium tuberculosis, UniProt P9WNS1).
T2 sequence (P9WNS1 whole entry): T1 sequence (whole entry)
As to the kind of experiment: Inhibition of Mycobacterium tuberculosis DXR expressed in Escherichia coli BL21 CodonPlus (DE3)-RIL cells using DOXP as substrate in presence of NADPH by UV-visible spectrophotometry.

Series [5] deals with Plasmodium falciparum. Kind of series: Antiplasmodial activity against Plasmodium falciparum E1-C12 harboring with had1 mutation assessed as reduction in parasite growth by measuring DNA content after 3 days by PicoGreen staining based FLUOstar omega microplate reader analysis. As to conditions: time 3.0 day. The series is classed as functional, organism-based. In outline:
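E1-C12 (had1) parasites, asynchronous, at 2% hematocrit in RPMI-1640/0.5% Albumax with hypoxanthine, under 5% O2/5% CO2/90% N2 at 37 °C. Started at 0.5% parasitemia and dosed at 1.2 nM–492.4 µM. After 3 days, DNA was stained with PicoGreen (ex 485/em 528). IC50 came from a 4-parameter fit; technical duplicates, biological triplicates.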

The subject of series [6] is Mycobacterium tuberculosis. As to the kind of experiment: Antibacterial activity against Mycobacterium tuberculosis H37Rv assessed as reduction in bacterial growth incubated for 2 weeks by macroscopic plate reader analysis. As to conditions: 336 h. Type of series: functional. Put shortly: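 H37Rv grown in 7H9 broth with 0.08% NaCl, 0.4% glucose, 0.05% casitone and 0.05% tyloxapol, then diluted 1:500. Compounds were made as 20 mg/mL DMSO stocks and run as eleven 2-fold serial dilutions. Plates were held 2 weeks at 37 °C and MIC99 was read macroscopically. Three independent measurements.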

The target in series [7] is T3, 1-deoxy-D-xylulose 5-phosphate reductoisomerase, apicoplastic (Plasmodium falciparum (isolate 3D7), UniProt Q8IKG4).
T3 sequence (Q8IKG4 whole entry): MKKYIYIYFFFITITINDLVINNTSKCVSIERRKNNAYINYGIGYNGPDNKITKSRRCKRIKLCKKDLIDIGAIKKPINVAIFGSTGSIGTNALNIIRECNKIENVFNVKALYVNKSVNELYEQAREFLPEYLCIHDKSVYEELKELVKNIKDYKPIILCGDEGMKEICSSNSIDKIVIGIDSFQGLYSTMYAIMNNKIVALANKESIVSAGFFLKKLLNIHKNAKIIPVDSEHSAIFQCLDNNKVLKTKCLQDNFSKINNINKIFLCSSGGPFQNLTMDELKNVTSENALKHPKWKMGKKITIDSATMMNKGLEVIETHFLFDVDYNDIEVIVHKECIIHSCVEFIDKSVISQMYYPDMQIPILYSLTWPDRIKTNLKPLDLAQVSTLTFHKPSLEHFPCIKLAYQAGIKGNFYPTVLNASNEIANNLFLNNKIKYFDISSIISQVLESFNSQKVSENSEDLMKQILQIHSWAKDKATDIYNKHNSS
As to the kind of experiment: Inhibition of Plasmodium falciparum DXR expressed in Escherichia coli BL21 CodonPlus (DE3)-RIL cells using DOXP as substrate in presence of NADPH by UV-visible spectrophotometry.

In series [8] the target is T4, 1-deoxy-D-xylulose 5-phosphate reductoisomerase, apicoplastic (Plasmodium falciparum (isolate 3D7)) (UniProt Q8IKG4).
T4 sequence (whole entry): T3 sequence (Q8IKG4 whole entry)
Kind of series: Inhibition of Plasmodium falciparum DXR expressed in Escherichia coli BL21 CodonPlus (DE3)-RIL cells using DOXP as substrate at 100 uM in presence of NADPH by UV-visible spectrophotometry relative to control. In outline:
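PfDXR single-point test at 100 µM inhibitor. Conditions: 0.86 µM IMAC-purified enzyme, 100 mM Tris pH 7.8, 25 mM MgCl2, 150 µM NADPH, 37 °C. Reaction was started with 144 µM DOXP, and NADPH oxidation was monitored at 340 nm. Percent remaining activity was reported; technical duplicates.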

The nature of series [9]: Cytotoxicity against human HepG2 cells assessed as reduction in cell viability after 24 hrs by Cell Titer Glo assay. The series is classed as toxicity, cell-based. In outline:
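HepG2 cells in DMEM with 4 mM L-glutamine and 4.5 g/L glucose, trypsinized and plated from a 4×10^5 cells/mL suspension. Compounds were tested as two-fold dilutions from 100 to 0.1 µg/mL, with a DMSO-only control, in duplicate. After 24 h at 37 °C, 5% CO2, CellTiter-Glo luminescence was read after 20 min in the dark.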
A general note: Cellular ATP, detected with luciferase, serves as a proxy for viable cell number.

The target of series [10] is T1, 1-deoxy-D-xylulose 5-phosphate reductoisomerase (Mycobacterium tuberculosis). Kind of series: Inhibition of Mycobacterium tuberculosis DXR expressed in Escherichia coli BL21 CodonPlus (DE3)-RIL cells assessed as remaining activity using DOXP as substrate at 100 uM in presence of NADPH by UV-visible spectrophotometry relative to control. Put shortly:
as §2

In series [11] the test system is Mycobacterium tuberculosis. As to the kind of experiment: Antibacterial activity against Mycobacterium tuberculosis H37Rv assessed as reduction in bacterial growth. The series is classed as functional.
For series [12], the system named is Plasmodium falciparum. Kind of series: Antiplasmodial activity against Plasmodium falciparum. Type of series: functional, organism-based. In outline:
as §1

In series [13] the target is T3, 1-deoxy-D-xylulose 5-phosphate reductoisomerase, apicoplastic. As to the kind of experiment: Inhibition of Plasmodium falciparum DXR.
Series [14] concerns the target T2, 1-deoxy-D-xylulose 5-phosphate reductoisomerase. As to the kind of experiment: Inhibition of Mycobacterium tuberculosis DXR using DXP as substrate preincubated for 10 mins followed by NADPH addition and measured after 5 mins by spectrophotometric assay.

Consider `COc1ccc(C(C)ON(CCC(c2ccc(Cl)c(Cl)c2)P(=O)(O)O)C(C)=O)cc1` (stereo unspecified), for which the concentration for half-maximal inhibition (IC50) with Plasmodium falciparum [1] stood at 300 nM; in [4] it was 780 nM; in series [7] it was 110 nM. Also, in the series with Plasmodium falciparum [2], the outcome was inactive. Further, the inhibition in [3] and in [8] was more than 90% throughout. Also, the result in the series with Plasmodium falciparum [5] was Active. Besides, the minimum inhibitory concentration (MIC) in series [6] was more than 98 µM. In addition, in series [9], the half-inhibitory concentration (IC50) at 24 h is more than 200000 nM.

For `CC(=O)N(CCC(c1ccc(Cl)c(Cl)c1)P(=O)(O)O)OC(C)c1ccc(C)cc1` (stereo unspecified), the figures for the IC50 (in the series on Plasmodium falciparum [1]; in series [7]) were 3530 nM and 1210 nM, respectively. In the series with Plasmodium falciparum [2], the result was inactive. In the series with Plasmodium falciparum [5], the outcome was Active. In addition, in series [6], the minimal inhibitory concentration (MIC) is more than 101 µM. In addition, in series [10], the Activity is 30.7%. The inhibition in series [8] is more than 90%. The IC50 at 24 h in series [9] was more than 200000 nM.

In the case of `O=CN(O)CCCP(=O)(O)O` [FOSMIDOMYCIN], the MIC in series [11] was more than 500 µg/mL. This molecule came in with an IC50 in the series on Plasmodium falciparum [12] of 1020 nM.

Regarding `CC(=O)N(CCC(c1ccc(Cl)c(Cl)c1)P(=O)(O)O)OC(C)c1ccc(F)cc1` (stereo unspecified), the figures for the IC50 (with Plasmodium falciparum [1]; in series [4]; in series [7]) were 2420 nM, 4780 nM and 470 nM, respectively. Further, the outcome with Plasmodium falciparum [2] was inactive. For the same molecule, the inhibition in series [3] and in series [8] was more than 90% throughout. Also, the outcome with Plasmodium falciparum [5] was Active. The MIC in series [6] was more than 200 µM. For the same molecule, in [9], the IC50 at 24 h was more than 200000 nM.

Turning to `COc1ccc(C(C)ON(CCC(c2ccc(Cl)c(Cl)c2)P(=O)(OCOC(=O)C(C)(C)C)OCOC(=O)C(C)(C)C)C(C)=O)cc1` (stereo unspecified), in the series with Plasmodium falciparum [1], the IC50 was 370 nM. Further, in the series on Plasmodium falciparum [2], the result was inactive. Besides, in the series on Plasmodium falciparum [5], the result was Active. In addition, the MIC in series [6] is 6.5 µM (≈ 4.58 µg/mL). Also, the half-inhibitory concentration (IC50) at 24 h in [9] is more than 140000 nM.

`CC(=O)N(O)CCCP(=O)(O)O` [FR-900098]: the MIC in [11] was more than 500 µg/mL. The results for the half-maximal inhibitory concentration (IC50) in [13] and in series [14] were 22 nM and 2910 nM, respectively.

A word on the IC50: it is the concentration at which inhibition is half-maximal. The inhibition is the percentage by which the read-out fell short of the control. As a reminder, the MIC is the lowest concentration found to suppress growth.
